An excerpt weighted towards active compounds, which were near 3.7% of everything screened.
ROMK primary: modulates human ROMK potassium channel activity. P48048. Tet-inducible ROMK, thallium flux fluorescence; actives lie on both sides. B-score at 10 µM. actives 2% (n = 130,000);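 active = signal ratio slope over the read window, or its plate-corrected B-score, at least 3 SD from the plate mean, either direction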;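 also: B-score of the F/F0 ratio slope over 7 to 12 s after thallium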
KCC2 mod: KCC2 (human) Cl- transport modulation | Q9H2X9 | KCC2 cells, thallium flux FluoZin-2 fluorescence | B-score of Tl+ flux slope (higher = more flux/activation; lower = inhibition) at 10 µM | actives 2.2% (n = 190,000);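 active = thallium flux slope and its plate-corrected score both differing from the plate sample mean at a set confidence after two filtering rounds, in either direction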;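 also: slope of fluorescence scaled to starting intensity during 10 to 20 s after thallium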
Arbovirus anti: antivirals against arbovirus infection; arbovirus infection cell-based antiviral screen; inhibition, % at 10 µM; actives 0.37% (n = 200,000); AID 1251; in the data active = inhibition above about 30%
Calpain2 inh: blocks pig calpain II enzyme activity; actives 0.37% (n = 220,000); purified calpain II, fluorogenic peptide substrate, 30 min; inhibition, % at 16 µM;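 active = inhibition above about 50%, limit read from the data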
Mdm2 ligase inh: inhibitors of human Mdm2 E3 ubiquitin ligase; actives 0.11% (n = 210,000); signal enhancement, % at 5 µM; cell-based MDM2 ubiquitination luciferase reporter, 2 h; 0 = plate control, 100 = twice control, blank-subtracted; AID 1230;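 active = signal enhancement of 30% or more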;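 also: luminescence tracks abundance of the self-degrading MDM2-luciferase fusion protein; higher signal means inhibition of MDM2 E3 ligase activity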
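Assay system: stable mammalian line carrying autodegrading MDM2–luciferase fusion reporter; Input: 2000 cells in each well; Compound dosing: single-point 5 µM; Schedule: 2 h compound exposure at 37 °C; Signal: SteadyLite luciferase luminescence after 15 min room-temperature reagent incubation; Evaluation: % luminescence enhancement versus blank-corrected plate control mean; Benchmarks: plate controls and plate blanks.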
PKD1 kinase inh: blocks activity of human protein kinase D1 | PKD1 kinase fluorescence polarization assay | actives 0.056% (n = 200,000) | inhibition, % (no concentration beside the values); in the data active = inhibition above about 50%
Target sequence (Q15139 whole entry, looked up): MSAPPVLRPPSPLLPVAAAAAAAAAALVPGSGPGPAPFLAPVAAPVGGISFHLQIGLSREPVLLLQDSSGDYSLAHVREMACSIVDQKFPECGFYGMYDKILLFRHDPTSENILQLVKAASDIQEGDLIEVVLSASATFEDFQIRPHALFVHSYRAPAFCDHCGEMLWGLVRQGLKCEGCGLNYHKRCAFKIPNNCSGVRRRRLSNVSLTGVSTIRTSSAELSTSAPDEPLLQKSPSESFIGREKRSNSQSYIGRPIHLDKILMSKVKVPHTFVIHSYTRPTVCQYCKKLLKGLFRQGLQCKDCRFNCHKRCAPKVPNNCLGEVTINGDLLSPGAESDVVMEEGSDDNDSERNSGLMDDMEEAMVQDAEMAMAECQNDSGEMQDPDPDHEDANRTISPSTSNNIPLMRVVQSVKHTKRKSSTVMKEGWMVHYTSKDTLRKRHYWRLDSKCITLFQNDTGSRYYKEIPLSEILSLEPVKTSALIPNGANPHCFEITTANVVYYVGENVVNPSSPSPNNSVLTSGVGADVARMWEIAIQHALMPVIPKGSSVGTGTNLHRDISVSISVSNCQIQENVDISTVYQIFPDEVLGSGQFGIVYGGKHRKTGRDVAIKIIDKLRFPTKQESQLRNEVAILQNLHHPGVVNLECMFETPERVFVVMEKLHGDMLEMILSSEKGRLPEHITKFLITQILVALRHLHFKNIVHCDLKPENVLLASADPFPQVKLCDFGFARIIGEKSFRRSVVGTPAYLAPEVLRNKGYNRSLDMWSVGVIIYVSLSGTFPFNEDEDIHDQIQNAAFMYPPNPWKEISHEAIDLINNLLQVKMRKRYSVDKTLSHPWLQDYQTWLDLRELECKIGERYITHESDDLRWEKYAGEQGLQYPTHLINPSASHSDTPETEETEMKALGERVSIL
The depositor's hits bear a star.

Results for COc1ccc(/C=N\NC(=S)SCN2C(=O)C3CCC(C)(C2=O)C3(C)C)cc1 (stereo unspecified) ?
KCC2 mod: 14*; Arbovirus anti: -4.4; Calpain2 inh: 32.1; PKD1 kinase inh: -7.2

How did O=C(COC(=O)C(Cc1ccccc1)NC(=O)c1ccco1)NC1CC1 (stereo unspecified) do in these assays?
ROMK primary: -0.166; KCC2 mod: 0.582; Arbovirus anti: 0.3; Calpain2 inh: -57.9; Mdm2 ligase inh: -12.4; PKD1 kinase inh: -5.2

Results for O=C(O)c1cc(N/N=C/c2ccc(OCc3ccccc3)cc2)ccc1Cl ?
ROMK primary: 0.00258; KCC2 mod: -0.44; Arbovirus anti: 38.7*; Calpain2 inh: -64.0; Mdm2 ligase inh: 6.5; PKD1 kinase inh: 4.2

What do the screens show for `Nc1nc(SCC(=O)N2N=C3/C(=C/c4ccco4)CCCC3C2c2ccco2)n[nH]1` (stereo unspecified)?
ROMK primary: -2.02; KCC2 mod: 0.00476; Arbovirus anti: 9.1; Calpain2 inh: -90.9; Mdm2 ligase inh: 3.6; PKD1 kinase inh: -5.6

How did Cc1nc(=S)n(-c2ccccc2)[nH]1 do in these assays?
KCC2 mod: 0.471; Arbovirus anti: 0.1; Calpain2 inh: 3.4; Mdm2 ligase inh: -13.3; PKD1 kinase inh: -0.5

Results for Cc1cccc(C)c1N(CC(=O)Nc1cc(Cl)ccc1Oc1ccccc1)S(C)(=O)=O ?
KCC2 mod: -1.13; Arbovirus anti: -6.9; Calpain2 inh: 52.0*; Mdm2 ligase inh: -24.4; PKD1 kinase inh: -10.3

Results for Cc1ccc(/C=C2/NC(=O)N(Cc3ccc(Br)cc3)C2=O)o1 ?
ROMK primary: -0.654; KCC2 mod: -0.212; Arbovirus anti: -1.2; Calpain2 inh: -6.9; Mdm2 ligase inh: 31.8*; PKD1 kinase inh: -3.3

What do the screens show for `COc1ccc2nc(/N=C/c3c(C)[nH]n(-c4ccc(C)cc4C)c3=O)sc2c1`?
KCC2 mod: 61.5*; Arbovirus anti: 4.7; Calpain2 inh: 14.4; Mdm2 ligase inh: -15.0; PKD1 kinase inh: -3.3

Results for COc1ccc2cc(CN(CCc3ccccc3)Cc3nnnn3Cc3ccco3)c(=O)[nH]c2c1 ?
ROMK primary: -0.545; KCC2 mod: -3.08*; Arbovirus anti: -16.6; Calpain2 inh: 30.1; Mdm2 ligase inh: -11.1; PKD1 kinase inh: -0.7

What do the screens show for `CCN(CC)S(=O)(=O)c1ccc(C(=O)NC(=S)N(CCC#N)Cc2cccnc2)cc1`?
ROMK primary: -0.849; KCC2 mod: -1.2; Arbovirus anti: 7.0; Calpain2 inh: -9.5; Mdm2 ligase inh: 0.9; PKD1 kinase inh: 1.1

How did Cc1ccc(CCCOC(=O)CN2CCCCC2)cc1 do in these assays?
KCC2 mod: -0.0188; Arbovirus anti: 5.8; Calpain2 inh: 4.2; Mdm2 ligase inh: -20.5; PKD1 kinase inh: -5.5

What do the screens show for `S=C(N/N=C/c1ccccc1Cl)Nc1ccccc1`?
KCC2 mod: 15.6*; Arbovirus anti: -6.1; Calpain2 inh: 23.4; Mdm2 ligase inh: -83.7; PKD1 kinase inh: -10.4

What do the screens show for `COC(=O)c1ccc(C(=O)OC)c(NC(=S)N2CCN(c3cccc(Cl)c3)CC2)c1`?
KCC2 mod: 0.432; Arbovirus anti: -0.1; Calpain2 inh: 4.8; Mdm2 ligase inh: -3.9; PKD1 kinase inh: -5.7

What do the screens show for `CCCCCc1ccc(C(=O)CCCC)c(=S)[nH]1`?
ROMK primary: 3.84*; KCC2 mod: 119*; Arbovirus anti: -1.5; Calpain2 inh: -14.3; Mdm2 ligase inh: -13.8; PKD1 kinase inh: -0.3

What do the screens show for `C#Cc1ccc([C@@H]2C=C(C(=O)NC3CC3)O[C@H](OCCCCO)C2)cc1`?
KCC2 mod: -0.048; Calpain2 inh: -21.1; Mdm2 ligase inh: 3.6

How did CN(Cc1ccccc1)c1ncnc2ccc(Br)cc12 do in these assays?
ROMK primary: -4.68*; KCC2 mod: -2.77; Arbovirus anti: 4.7; Calpain2 inh: 9.4; Mdm2 ligase inh: -22.9; PKD1 kinase inh: -2.1

What do the screens show for `CCOC(=O)C1=C(C)C/C(=N\NC(=O)c2ccccc2O)CC1`?
KCC2 mod: 0.46; Calpain2 inh: 7.7; Mdm2 ligase inh: -8.9

What do the screens show for `O=c1oc2ccccc2c(Nc2ccccc2O)c1[N+](=O)[O-]`?
ROMK primary: -0.227; KCC2 mod: -1.87; Arbovirus anti: -26.7; Calpain2 inh: -11.1; Mdm2 ligase inh: 2.6; PKD1 kinase inh: -1.8

How did C=CCn1c(=S)[nH]c2ccc(Br)cc2c1=O do in these assays?
KCC2 mod: 51.6*; Arbovirus anti: -2.7; Calpain2 inh: 12.5; Mdm2 ligase inh: -3.7; PKD1 kinase inh: -4.8
